This note sets out measurements from paper PMC8710994 (Redox Biology, 2021).

Data set [1] deals with APAP-induced acute liver injury. The experiment in a line: APAP-induced acute liver injury in mice. The class given is in vivo, C57BL/6 male mice.
Data set [2] can be described thus: MTT cytotoxicity assay, LO2. It is filed as cell-based, human. The conditions noted are these: human, LO2 cells.
A short description of data set [3]: Stability by UV-Vis and 1H NMR over 7 days. The class given is physicochemical. As to conditions: 4:1 acetonitrile/aqueous medium, seven days.
The target of data set [4] is T1, Keap1 (Homo sapiens, UniProt Q14145). The experiment in a line: Cellular thermal shift assay. The class given is cell-based. As to conditions: 1 at 5.0 μM, LO2 cell lysates. The method, boiled down: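 LO2 lysate from 2 × 10^6 cells was diluted in PBS and split into equal aliquots. Aliquots were treated with test compound (5.0 μM) or DMSO for 30 min at room temperature, then heated individually across a temperature series. They were centrifuged, and supernatants were run on SDS-PAGE and immunoblotted for Keap1.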

Data set [5] has as its system LO2 cells. The experiment in a line: ROS detection. As to conditions: 5 μM, 8 h. The class given is cell-based, human. The method, boiled down:
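LO2 cells were treated with H2O2 (800 μM, 3 h) and test compound (5 μM, 8 h). Cells were labelled with 5 μM H2DCF-DA in serum-free DMEM at 37 °C for 30 min, washed, and imaged by confocal microscopy at excitation 488 nm, emission 525 nm.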

The nature of data set [6]: Pharmacokinetic profile in mouse plasma by ICP-MS. The conditions noted are these: mice. It is filed as in vivo. The method, boiled down:
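After an overnight fast, C57BL/6J mice received test compound at 5.0 mg kg−1 i.p. Blood was collected into EDTA-2Na at 0, 0.5, 1, 2, 6, 12, 24 and 48 h. Plasma iridium was quantified by ICP-MS, n = 4, shown as mean ± SD.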

In data set [7] the test system is proteasome. The experiment in a line: Proteasome activity fluorometric assay kit. It is filed as cell-based, human. The conditions noted are these: 5 μM, 8 h. The method, boiled down:
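LO2 cells were treated 8 h with test compound (5 μM). Proteasome activity was then measured with a commercial fluorometric kit, with MG132 as positive control.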

Data set [8] concerns HO-1 and NQO1. Description: HO-1 and NQO1 levels in LO2 cells by Western blotting. The class given is cell-based, human.
For data set [9], the target named is T2, Nrf2 (Homo sapiens, UniProt Q16236).
T2 sequence (Q16236 1-605): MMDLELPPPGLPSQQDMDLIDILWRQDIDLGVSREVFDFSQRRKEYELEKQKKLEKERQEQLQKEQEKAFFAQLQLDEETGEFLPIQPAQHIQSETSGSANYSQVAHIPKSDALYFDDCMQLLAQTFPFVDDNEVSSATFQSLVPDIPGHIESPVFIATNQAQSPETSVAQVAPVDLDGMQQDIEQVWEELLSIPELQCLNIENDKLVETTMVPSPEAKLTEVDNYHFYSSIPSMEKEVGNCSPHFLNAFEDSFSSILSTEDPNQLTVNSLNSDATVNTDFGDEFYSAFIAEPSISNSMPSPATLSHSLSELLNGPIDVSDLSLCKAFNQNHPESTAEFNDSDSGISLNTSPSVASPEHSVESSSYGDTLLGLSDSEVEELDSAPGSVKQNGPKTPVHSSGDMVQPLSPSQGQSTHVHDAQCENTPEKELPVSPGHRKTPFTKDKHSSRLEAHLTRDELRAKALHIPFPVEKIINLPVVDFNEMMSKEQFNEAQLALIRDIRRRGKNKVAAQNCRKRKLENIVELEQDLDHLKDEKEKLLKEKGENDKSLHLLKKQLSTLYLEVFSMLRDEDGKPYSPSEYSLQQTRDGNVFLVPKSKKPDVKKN
The experiment in a line: Isothermal titration calorimetry with recombinant Nrf2. The class given is binding. The conditions noted are these: 200 μM of 1 titrated into Nrf2 (20 μM).

In data set [10] the test system is LO2 cells. The experiment in a line: Cellular uptake in LO2 cells by ICP-MS. It is filed as in vitro ADME, human. The conditions noted are these: 5 μM. The method, boiled down:
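LO2 cells were incubated with test compound at 5 μM for varying times. Iridium was then quantified by ICP-MS in whole cells and in separated nuclear and cytoplasmic fractions. Three independent experiments were run, shown as mean ± standard deviation; one-way ANOVA with Tukey's test.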

In data set [11] the test system is LO2 cells. Description: Cytoprotection against APAP-induced cytotoxicity in LO2 cells. It is filed as cell-based, human.
The target of data set [12] is Keap1 and Nrf2 binding (Homo sapiens, UniProt Q14145). Description: Competitive assay. As to conditions: competitive inhibitor, double-reciprocal plot. The method, boiled down: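 Fluorescence polarisation kit assay. Diluted Keap1 ([…]) was combined with Nrf2 peptide (1 μM stock), BSA and test compound in kit buffer. The mix was incubated 0.5 h at ambient temperature and read at excitation 485 nm, emission 535 nm. For the competitive format, wells held […] Nrf2 with test compound at several concentrations.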

The subject of data set [13] is LO2 cells. The experiment in a line: MTT cytotoxicity assay, LO2. The class given is cell-based, human. The conditions noted are these: read-out: cytotoxicity IC50; LO2, MTT, 48 h.
Data set [14] has as its system LO2 cells. The experiment in a line: Mitochondrial membrane potential by rhodamine 123 staining in LO2 cells. It is filed as cell-based, human. As to conditions: 5 μM, 8 h. The method, boiled down: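 LO2 cells were attached overnight, then treated 8 h with test compound (5 μM). CCCP (10 μM, 1 h) was the positive control. Cells were stained with rhodamine 123 (5 μg/mL, 30 min) for fluorescence microscopy. For quantitation, washed cells at 1.0 × 10^5 cells/mL were stained at 37 °C in the dark for 30 min and read by spectrofluorometer at excitation 505 nm, emission 534 nm.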

For data set [15], the system named is mice. The experiment in a line: Toxicity evaluation and organ distribution in mice. It is filed as in vivo. The method, boiled down: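 Mice received test compound at 2.5 or 5.0 mg kg−1 i.p.; body and organ weights were recorded after 6 h. Organ index = organ wet weight/body weight × 100%; the figure legend reports indexes at 12 h, n = 5. About 100 mg tissue was ground in liquid nitrogen, nitric-acid digested, and analysed for iridium by ICP-MS. Organs were fixed 24 h, sectioned at 4 μm, and H&E stained.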

The target in data set [16] is T2, Nrf2. Description: Cellular thermal shift assay. It is filed as cell-based. As to conditions: 1 at 5.0 μM, LO2 cell lysates.
Data set [17] deals with T3, Keap1–Nrf2 interaction (Homo sapiens, UniProt Q14145). Description: Fluorescence polarization. As to conditions: read-out: Keap1–Nrf2 binding inhibition IC50; FP assay.
Data set [18] addresses T3, Keap1–Nrf2 interaction. The experiment in a line: Co-immunoprecipitation of Keap1 and Nrf2 in LO2 cells. As to conditions: 5.0 μM, 8 h. It is filed as cell-based.
Data set [19] concerns Nrf2. Description: Nrf2 nuclear translocation in LO2 cells. The class given is cell-based, human. The conditions noted are these: after 1 h.
For data set [20], the target named is T1, Keap1. Description: Isothermal titration calorimetry with recombinant Keap1. It is filed as binding. The method, boiled down:
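Human His6-Keap1 was expressed in E. coli BL21(DE3) (1 mM IPTG, 37 °C, 4 h) and purified on a His column. Protein and test compound were dialysed into 20 mM Bis-Tris, 150 mM NaCl, 2 mM DTT. Compound (200 μM) was titrated into protein (20 μM) in 19 × 2 μL injections, 150 s apart, at 25 °C and 750 rpm. Control titrations were included; data were fitted with a composite model.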

Where [21] appears, read: 1 at 5.0 mg kg−1, 6 h after APAP challenge.

Bounds are passed on as bounds.

T1 sequence (Q14145 whole entry): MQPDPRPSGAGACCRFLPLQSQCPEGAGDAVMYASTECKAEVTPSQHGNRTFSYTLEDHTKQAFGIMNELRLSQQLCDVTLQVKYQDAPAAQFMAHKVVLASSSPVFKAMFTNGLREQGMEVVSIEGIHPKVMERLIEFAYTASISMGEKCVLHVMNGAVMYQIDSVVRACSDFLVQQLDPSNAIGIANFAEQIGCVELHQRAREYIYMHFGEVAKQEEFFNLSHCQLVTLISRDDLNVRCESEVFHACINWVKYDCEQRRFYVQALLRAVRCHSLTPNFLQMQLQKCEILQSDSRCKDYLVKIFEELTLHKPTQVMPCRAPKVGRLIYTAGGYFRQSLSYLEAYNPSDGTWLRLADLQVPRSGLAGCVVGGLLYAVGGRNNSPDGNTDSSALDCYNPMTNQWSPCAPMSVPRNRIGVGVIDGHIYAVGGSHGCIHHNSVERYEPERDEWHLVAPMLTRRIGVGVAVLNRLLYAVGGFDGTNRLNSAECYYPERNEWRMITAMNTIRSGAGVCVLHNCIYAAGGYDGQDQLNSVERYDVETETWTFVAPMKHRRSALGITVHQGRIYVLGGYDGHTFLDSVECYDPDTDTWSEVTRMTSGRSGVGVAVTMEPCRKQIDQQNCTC
T3 sequence (Q14145 whole entry): as above
Keap1 and Nrf2 binding, sequence (Q14145 whole entry): as above

As for `CC(=O)Nc1ccc(O)cc1` [APAP, Acetaminophen, reference compound], in data set [1] (12 h after APAP challenge), the “serum ALT, maximum level” value amounted to 3334.98 U/L and the “serum AST, maximum level” value was determined as 2002.31 U/L. For the same compound, in [1] (48 h after APAP challenge), the “serum ALT” value was 608.41 U/L and the “serum AST” value was 488.20 U/L. In [1] (APAP 400 mg kg−1), the “increase in serum ALT compared with the control group” value was 188 fold and the “increase in serum AST compared with the control group” value is given as 216 fold. The “percentage of necrotic liver areas” value in data set [1] (APAP 400 mg kg−1 i.p. alone (model group)) was 21.01%.

In the case of `Clc1cc(-c2ccccc2)nc2ccccc12` [Ligand 7, 4-chloro-2-phenylquinoline], in data set [2], the 50% inhibitory concentration (IC50) at 48 h was greater than 100000 nM.

In turn, `Cc1ccc2ccc3ccc(C)nc3c2n1` [Ligand 8, 2,9-dimethyl-1,10-phenanthroline] showed an IC50 at 48 h in [2] greater than 100000 nM.

For the compound “[Ir (clpq)2 (2,9-dmphen)](PF6) [Complex 1]”, in data set [3], the stability result is “good stability”. Moreover, the “shift of Keap1 melting curve” value in data set [4] was “ca. 6 °C”. Moreover, in [5], the “effect on ROS elevation” value is “no significant effect”. This compound also yielded an elimination half-life in data set [6] (5 mg kg−1 i.p.) of 12 h. In addition, the “maximum mean peak area in plasma (Cmax)” value in [6] (5.0 mg kg−1 i.p.) is 13700 ng/mL. Besides, the highest concentration (Cmax) in data set [6] (read-out: maximum mean peak area in plasma (Cmax), 5.0 mg kg−1 i.p.) was found to be 13.4 µM. Moreover, the “effect on proteasomal inhibition” value in data set [7] is given as “no significant effect”. For the same compound, the “levels of HO-1 and NQO1” value in data set [8] (6 h treatment) is “increased”. Besides, in data set [8] (Keap1 siRNA), the “increase of HO-1 and NQO1 levels in Keap1 knockdown cells versus control cells” value is “less effective”. Besides, the “increase of HO-1 and NQO1 levels after Nrf2 knockdown” value in data set [8] (Nrf2 siRNA) is “muted”. Further, the “binding to Nrf2 by ITC” value in [9] is reported as “no binding was observed”. In addition, the “cellular permeability (iridium levels in nucleus and cytoplasm)” value in data set [10] is reported as “good cellular permeability”. The “cell viability of LO2 cells after treatment with APAP” value in data set [11] was “dose-dependent restoration of cell viability”. Besides, the affinity in data set [12] corresponds to a Ki of 1030 nM. In addition, the IC50 in [13] turned out to be 48000 nM. In data set [14], the “effect on mitochondrial dysfunction” value was “no significant effect”. In addition, the “organ damage (organ morphology, organ index, H&E)” value in data set [15] (5.0 mg kg−1 i.p., 6, 12 and 24 h) is on record as “did not cause organ damage”. Besides, in data set [15] (i.p., 6 h), the “concentration in various organs (ICP-MS)” value is “mainly concentrated in the liver and kidney”. Besides, in data set [1] (1 (5 mg/kg), time intervals 6, 12, 24 and 48 h after APAP), the “reductions of AST levels” value is listed as 32.29–53.62%. Further, in data set [1] (setting [21]), the “decrease of serum ALT” value is on record as 23.5% and the “decrease of serum AST” value is recorded as 25.2%. For the same compound, the “percentage of necrotic liver areas” value in data set [1] (APAP 400 mg kg−1 + 1 at 2.5 mg kg−1 i.p. once daily for five days) is given as 16.04%. Also, the “percentage of necrotic liver areas” value in [1] (APAP 400 mg kg−1 + 1 at 5.0 mg kg−1 i.p. once daily for five days) worked out at 8.99%. Also, in data set [1] (mice, APAP + 1), the “Nrf2 levels in the nucleus (liver) in comparison to the APAP group” value is listed as “significantly increased” and the “protein expression of Keap1 (liver)” value is reported as “remained basal”. The “shift of Nrf2 melting curve” value in data set [16] is reported as “no significant shift”. Also, the IC50 in [17] amounted to 1090 nM. The “Nrf2 co-precipitated with Keap1” value in [18] was “reduction of Nrf2 co-precipitated with Keap1”. In data set [19], the “Nrf2 accumulation in the nucleus” value is listed as “induced Nrf2 accumulation in the nucleus”. In data set [20] (Keap1), the “-TΔS (ITC)” value was -1.64 kcal/mol, the “stoichiometry N (ITC)” value was 0.962 ± 0.026, the “ΔG (ITC)” value is -8.39 kcal/mol and the “ΔH (ITC)” value is -6.75 kcal/mol. In addition, in data set [20] (read-out: Kd (ITC), 200 μM of 1 titrated into Keap1 (20 μM), 25 °C), the Kd turned out to be 710 ± 790 nM.
